Assay results taken from ChEMBL document CHEMBL1157620, “1-(Aryl)-6-[alkoxyalkyl]-3-azabicyclo[3.1.0]hexanes and 6-(aryl)-6-[alkoxyalkyl]-3-azabicyclo[3.1.0]hexanes: a new series of potent and selective triple reuptake inhibitors” (J Med Chem, 2010).

Experiments:
Homo sapiens [1] = organism: Homo sapiens; test: Selectivity for human recombinant SERT over human recombinant DAT
Homo sapiens [2] = organism: Homo sapiens; test: Selectivity for human recombinant NET over human recombinant DAT
[3] = target: Sodium-dependent dopamine transporter (Homo sapiens, UniProt Q01959); test: Displacement of [3H]WIN-35428 from human recombinant DAT expressed in BacMam virus-transduced cells by scintillation proximity assay; format: cell-based
[4] = target: Sodium-dependent noradrenaline transporter (Homo sapiens, UniProt P23975); test: Displacement of [3H]nisoxetine from human recombinant NET expressed in BacMam virus-transduced cells by scintillation proximity assay; format: cell-based
Outline: (§1)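 BacMam-transduced membranes in SPA format. SERT: 1 mg/mL beads, 6 μg/mL membranes, 3 nM [3H]citalopram. NET: 2 mg/mL beads, 40 μg/mL membranes, 10 nM [3H]nisoxetine. Incubated overnight at room temperature; pKi from pIC50 by Cheng-Prusoff.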

[5] = target: Sodium-dependent serotonin transporter (Homo sapiens, UniProt P31645); test: Displacement of [3H]citalopram from human recombinant SERT expressed in BacMam virus-transduced cells by scintillation proximity assay; format: cell-based; outline: as §1
[6] = Blood clearance in rat; format: ADME, organism-based
[7] = (§2) Half life in rat; format: ADME, organism-based; conditions: in vivo
[8] = Volume of distribution in rat; format: ADME, organism-based; conditions: in vivo
[9] = Bioavailability in rat; format: ADME, organism-based; conditions: in vivo
[10] = Ratio of drug level in brain to blood in rat; format: ADME, tissue-based; conditions: read-out: BBR
[11] = Fraction unbound in rat brain; format: ADME, tissue-based; conditions: brain
Rattus norvegicus = organism: Rattus norvegicus; test: as §2; format: ADME, organism-based; conditions: in vivo
Cytochrome P450 1A2 = target: T1, Cytochrome P450 1A2 (Homo sapiens, UniProt P05177); test: Inhibition of human CYP1A2 by fluorescence assay; format: ADME
T1 sequence (P05177 whole entry): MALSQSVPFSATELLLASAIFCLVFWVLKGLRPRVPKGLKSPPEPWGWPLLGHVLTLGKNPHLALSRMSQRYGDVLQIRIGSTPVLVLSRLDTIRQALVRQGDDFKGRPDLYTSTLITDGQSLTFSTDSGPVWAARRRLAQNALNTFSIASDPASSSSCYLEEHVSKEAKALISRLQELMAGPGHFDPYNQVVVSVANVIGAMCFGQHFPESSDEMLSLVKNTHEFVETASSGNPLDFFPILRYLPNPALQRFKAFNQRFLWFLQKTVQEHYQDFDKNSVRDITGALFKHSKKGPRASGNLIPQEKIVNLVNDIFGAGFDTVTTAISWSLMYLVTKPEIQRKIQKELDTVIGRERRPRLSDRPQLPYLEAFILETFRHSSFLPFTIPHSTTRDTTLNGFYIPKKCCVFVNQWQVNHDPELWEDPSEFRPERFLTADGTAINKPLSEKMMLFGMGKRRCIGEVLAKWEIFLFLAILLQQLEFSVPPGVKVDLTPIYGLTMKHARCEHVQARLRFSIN
Outline: (§3)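 Recombinant human P450 bactosomes (0.1 mg/mL) in 50 mM phosphate, pH 7.4. Test compound at 0.1-10 μM, preincubated 10 min at 37 °C with fluorogenic substrate: ethoxyresorufin 0.5 μM (1A2), FCA 50 μM (2C9), BMC 10 μM (2C19), MMC 10 μM (2D6).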

Cytochrome P450 2C9 = Cytochrome P450 2C9 (Homo sapiens, UniProt P11712); test: Inhibition of human CYP2C9 by fluorescence assay; format: ADME; outline: as §3
Cytochrome P450 2C19 = Cytochrome P450 2C19 (Homo sapiens, UniProt P33261); test: Inhibition of human CYP2C19 by fluorescence assay; format: ADME; outline: as §3
Cytochrome P450 2D6 = Cytochrome P450 2D6 (Homo sapiens, UniProt P10635); test: Inhibition of human […] by fluorescence assay; format: ADME; outline: as §3
Cytochrome P450 3A4 = Cytochrome P450 3A4 (Homo sapiens, UniProt P08684); test: Inhibition of human CYP3A4 by fluorescence assay
[12] = (§4) Intrinsic clearance in human liver microsomes assessed per gram of protein at 0.5 uM after 30 mins by HPLC-MS/MS analysis; format: ADME, Microsome; conditions: liver microsomes
Outline: (§5)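 Compound at 0.5 μM with rat or human liver microsomes (0.5 mg protein/mL), 50 mM phosphate, pH 7.4, 37 °C, started with NADPH. Sampled at 0-30 min, acetonitrile quench, HPLC-MS/MS. CLi from first-order elimination constant, scaled assuming 52.5 mg microsomal protein/g.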

[13] = (§6) Intrinsic clearance in rat liver microsomes assessed per gram of protein at 0.5 uM after 30 mins by HPLC-MS/MS analysis; format: ADME, Microsome; conditions: liver microsomes; outline: as §5
Liver microsomes [14] = test: as §4; format: ADME, Microsome; conditions: microsomes, 0.5 h, 0.5 µM; outline: as §5
Liver microsomes [15] = test: as §6; format: ADME, Microsome; conditions: microsomes, 0.5 h, 0.5 µM; outline: as §5

Cytochrome P450 2C9, sequence (P11712 whole entry): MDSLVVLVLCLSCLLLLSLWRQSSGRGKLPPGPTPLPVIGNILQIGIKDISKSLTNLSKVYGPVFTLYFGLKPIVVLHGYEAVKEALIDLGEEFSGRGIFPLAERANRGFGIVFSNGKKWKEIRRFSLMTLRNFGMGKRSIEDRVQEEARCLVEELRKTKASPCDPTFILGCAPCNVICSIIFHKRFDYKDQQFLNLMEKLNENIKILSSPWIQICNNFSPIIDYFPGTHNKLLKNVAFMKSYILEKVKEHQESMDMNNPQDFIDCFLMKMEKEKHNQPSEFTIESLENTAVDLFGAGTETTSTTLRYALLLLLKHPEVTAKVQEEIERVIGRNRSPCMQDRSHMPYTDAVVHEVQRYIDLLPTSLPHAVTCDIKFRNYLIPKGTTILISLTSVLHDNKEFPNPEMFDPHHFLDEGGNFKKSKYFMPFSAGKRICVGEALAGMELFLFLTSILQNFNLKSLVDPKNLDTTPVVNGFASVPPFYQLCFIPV
Sodium-dependent serotonin transporter, sequence (P31645 whole entry): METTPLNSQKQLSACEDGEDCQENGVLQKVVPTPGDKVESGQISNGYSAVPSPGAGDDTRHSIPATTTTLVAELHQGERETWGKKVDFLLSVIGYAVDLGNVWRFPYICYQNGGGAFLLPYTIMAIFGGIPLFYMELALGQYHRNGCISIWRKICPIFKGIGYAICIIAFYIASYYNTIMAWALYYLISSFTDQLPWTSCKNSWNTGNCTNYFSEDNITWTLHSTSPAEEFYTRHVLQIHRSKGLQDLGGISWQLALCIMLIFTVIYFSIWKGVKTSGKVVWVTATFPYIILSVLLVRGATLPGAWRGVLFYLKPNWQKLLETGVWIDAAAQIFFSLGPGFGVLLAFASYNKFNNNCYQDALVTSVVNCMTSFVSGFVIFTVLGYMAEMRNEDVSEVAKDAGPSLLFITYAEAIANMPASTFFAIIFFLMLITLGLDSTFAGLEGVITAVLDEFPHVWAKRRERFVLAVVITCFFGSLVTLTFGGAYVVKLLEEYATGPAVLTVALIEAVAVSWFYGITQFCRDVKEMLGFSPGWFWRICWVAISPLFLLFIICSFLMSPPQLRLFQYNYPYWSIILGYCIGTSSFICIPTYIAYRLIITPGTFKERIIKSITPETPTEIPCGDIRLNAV
Cytochrome P450 2D6, sequence (P10635 whole entry): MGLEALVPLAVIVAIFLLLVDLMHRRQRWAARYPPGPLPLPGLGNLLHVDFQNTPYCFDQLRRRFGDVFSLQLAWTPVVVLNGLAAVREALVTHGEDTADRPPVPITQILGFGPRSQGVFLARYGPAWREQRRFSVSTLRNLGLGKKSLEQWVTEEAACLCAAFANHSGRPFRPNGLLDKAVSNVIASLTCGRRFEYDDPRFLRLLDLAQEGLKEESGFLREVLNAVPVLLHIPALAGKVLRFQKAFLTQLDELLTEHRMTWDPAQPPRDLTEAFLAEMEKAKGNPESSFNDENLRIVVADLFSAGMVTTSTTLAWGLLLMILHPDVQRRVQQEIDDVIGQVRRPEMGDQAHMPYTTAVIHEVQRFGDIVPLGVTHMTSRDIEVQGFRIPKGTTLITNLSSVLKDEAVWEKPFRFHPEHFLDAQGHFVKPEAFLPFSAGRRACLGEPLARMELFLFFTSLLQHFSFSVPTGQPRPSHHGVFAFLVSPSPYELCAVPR
Sodium-dependent dopamine transporter, sequence (Q01959 whole entry): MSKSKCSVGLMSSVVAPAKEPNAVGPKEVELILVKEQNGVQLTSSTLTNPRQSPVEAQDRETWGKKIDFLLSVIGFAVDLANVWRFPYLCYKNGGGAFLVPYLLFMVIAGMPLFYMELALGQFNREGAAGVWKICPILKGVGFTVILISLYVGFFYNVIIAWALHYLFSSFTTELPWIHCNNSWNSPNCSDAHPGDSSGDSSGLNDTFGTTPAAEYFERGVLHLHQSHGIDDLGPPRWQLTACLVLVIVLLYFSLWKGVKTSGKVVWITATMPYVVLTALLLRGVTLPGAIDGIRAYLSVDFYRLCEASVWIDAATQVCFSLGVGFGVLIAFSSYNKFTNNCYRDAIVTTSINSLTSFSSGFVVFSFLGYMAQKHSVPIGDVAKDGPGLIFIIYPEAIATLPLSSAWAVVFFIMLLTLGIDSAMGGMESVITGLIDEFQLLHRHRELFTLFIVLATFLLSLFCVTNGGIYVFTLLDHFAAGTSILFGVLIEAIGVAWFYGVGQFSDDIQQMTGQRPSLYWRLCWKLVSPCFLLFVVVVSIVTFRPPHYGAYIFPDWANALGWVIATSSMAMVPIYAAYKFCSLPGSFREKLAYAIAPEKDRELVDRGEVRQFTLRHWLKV
Cytochrome P450 2C19, sequence (P33261 whole entry): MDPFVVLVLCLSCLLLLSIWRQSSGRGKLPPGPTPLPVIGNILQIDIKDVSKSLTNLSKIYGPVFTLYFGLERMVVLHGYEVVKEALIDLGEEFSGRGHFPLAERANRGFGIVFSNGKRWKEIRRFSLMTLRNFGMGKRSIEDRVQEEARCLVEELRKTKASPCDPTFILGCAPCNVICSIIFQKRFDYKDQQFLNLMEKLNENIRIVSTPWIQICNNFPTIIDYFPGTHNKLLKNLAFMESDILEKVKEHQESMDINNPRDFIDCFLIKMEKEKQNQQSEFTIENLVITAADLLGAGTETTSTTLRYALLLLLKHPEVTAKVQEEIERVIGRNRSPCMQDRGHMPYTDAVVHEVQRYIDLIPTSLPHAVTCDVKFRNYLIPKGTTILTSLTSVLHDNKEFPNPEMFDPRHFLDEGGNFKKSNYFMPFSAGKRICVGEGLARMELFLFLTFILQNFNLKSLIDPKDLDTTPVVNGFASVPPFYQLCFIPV
Cytochrome P450 3A4, sequence (P08684 whole entry): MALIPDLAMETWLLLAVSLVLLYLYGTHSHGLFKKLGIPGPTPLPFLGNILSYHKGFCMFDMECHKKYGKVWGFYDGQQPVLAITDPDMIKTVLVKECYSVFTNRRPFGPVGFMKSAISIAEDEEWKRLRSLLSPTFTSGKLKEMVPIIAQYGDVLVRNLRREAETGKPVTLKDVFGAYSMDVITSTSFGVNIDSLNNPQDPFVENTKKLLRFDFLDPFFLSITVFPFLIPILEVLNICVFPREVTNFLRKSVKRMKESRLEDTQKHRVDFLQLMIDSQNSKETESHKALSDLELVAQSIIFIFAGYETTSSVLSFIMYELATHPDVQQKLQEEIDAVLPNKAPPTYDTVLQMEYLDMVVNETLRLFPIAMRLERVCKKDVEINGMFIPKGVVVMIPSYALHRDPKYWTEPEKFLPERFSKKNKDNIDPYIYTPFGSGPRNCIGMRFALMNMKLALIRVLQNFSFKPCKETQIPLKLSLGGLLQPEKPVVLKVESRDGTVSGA
Sodium-dependent noradrenaline transporter, sequence (P23975 whole entry): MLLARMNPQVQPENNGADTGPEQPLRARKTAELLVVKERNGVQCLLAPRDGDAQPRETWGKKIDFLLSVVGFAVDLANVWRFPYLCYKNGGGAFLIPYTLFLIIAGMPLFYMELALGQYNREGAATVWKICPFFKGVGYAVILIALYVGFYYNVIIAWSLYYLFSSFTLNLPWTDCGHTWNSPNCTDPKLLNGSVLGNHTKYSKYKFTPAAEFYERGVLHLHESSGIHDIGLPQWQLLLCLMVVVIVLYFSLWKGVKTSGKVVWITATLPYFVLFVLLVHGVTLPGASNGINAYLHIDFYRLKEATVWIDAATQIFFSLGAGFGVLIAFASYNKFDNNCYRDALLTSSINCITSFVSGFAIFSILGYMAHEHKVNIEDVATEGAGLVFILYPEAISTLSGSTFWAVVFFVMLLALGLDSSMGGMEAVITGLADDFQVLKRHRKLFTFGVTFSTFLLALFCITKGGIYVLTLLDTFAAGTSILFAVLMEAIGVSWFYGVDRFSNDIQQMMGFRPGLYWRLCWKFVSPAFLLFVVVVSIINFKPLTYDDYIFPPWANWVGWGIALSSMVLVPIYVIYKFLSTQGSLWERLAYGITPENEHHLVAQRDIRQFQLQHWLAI

SMILES | Ki [3] [nM] | Ki [4] [nM] | Ki [5] [nM] | clearance [6] [mL/min/kg] | half-life [7] [h] | Vd [8] [L/kg] | bioavailability [9] [%] | Kp [10] | fraction unbound [11] | IC50 (Cytochrome P450 1A2) [nM] | IC50 (Cytochrome P450 2C9) [nM] | IC50 (Cytochrome P450 2C19) [nM] | IC50 (Cytochrome P450 2D6) [nM] | IC50 (Cytochrome P450 3A4) [nM] | CLint scaled at 0.5 µM [12] [mL/min/kg] | CLint scaled at 0.5 µM [13] [mL/min/kg] | further results
COC[C@H]1[C@@H]2CNC[C@@]21c1ccc(Cl)c(Cl)c1 (relative stereo) |  |  |  |  |  |  |  |  |  |  |  |  |  |  |  |  | Selectivity ratio (Homo sapiens [1]): 70; Selectivity ratio (Homo sapiens [2]): 70
FC(F)(F)COC[C@@H]1[C@H]2CNC[C@]21c1ccc(Cl)c(Cl)c1 (stereo in doubt) | 25.1 | 1.58 | 0.631 | 42 | 1.4 | 3.2 | 41 | 18 | 0.006 |  |  |  |  |  |  |  | 
FC(F)(F)COC[C@H]1[C@@H]2CNC[C@@]21c1ccc(Cl)c(Cl)c1 (stereo in doubt) | 50.1 | 3.98 | 1.26 |  |  |  |  | 18 | 0.006 |  |  |  |  |  |  |  | t1/2 (Rattus norvegicus): 1.4 h
COC[C@@H]1[C@H]2CNC[C@]21c1ccc2ccccc2c1 (stereo in doubt) | 25.1 | 0.631 | 0.0794 |  |  |  |  |  |  | 900 | > 4000 | > 4000 | > 4000 | > 4000 | 2.2 | 3.9 | 
CC(C)OC[C@@H]1[C@H]2CNC[C@]21c1ccc(Cl)c(Cl)c1 (stereo in doubt) | 5.01 | 0.251 | 0.126 |  |  |  |  |  |  | > 8000 | > 8000 | > 8000 | > 8000 | > 8000 | 1.4 | < 0.5 | 
Clc1ccc([C@@]23CNC[C@@H]2[C@H]3COCC2CC2)cc1Cl (stereo in doubt) | 12.6 | 0.631 | 0.316 | 72 | 1 | 5.2 | 32 | 10 | 0.001 | > 10000 | > 10000 | 3000 | 1000 | > 10000 |  |  | CL (Liver microsomes [14]): < 0.5 mL/min/g; CL (Liver microsomes [15]): 2.6 mL/min/g
